One experiment addresses Cannabinoid receptor 2 (Homo sapiens, UniProt P34972). Kind of experiment: Displacement of [3H]WIN-55212-2 from human recombinant CB2 receptor expressed in CHO-K1 cell membrane. The class given is cell membranes. An outline of the steps:
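CB2 membranes were from CHO K-1 cells transfected with human CB2, prepared in TME buffer (pH 7.4) and incubated with 3 nM [3H]WIN55,212-2 in TME plus 0.5% fatty-acid-free BSA for 1 h at 30 °C. Bound label was filtered on PEI-soaked GF/B, washed with ice-cold buffer containing 0.1% BSA, and counted by scintillation. IC50 values are from single determinations.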
(In general: Displacement assays read how much labelled ligand stays bound in the presence of the test substance.)

The nature of experiment [1]: Selectivity for Sprague-Dawley rat CB1 receptor over human recombinant CB2 receptor. An outline of the steps:
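Selectivity is the ratio of the hCB2 IC50 to the rCB1 IC50. The hCB2 IC50 came from CHO-K1 membrane displacement of [3H]WIN55,212-2, and the rCB1 IC50 from rat cerebellar membrane binding. Both binding assays ran 1 h at 30 °C with filtration and scintillation counting.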

Another experiment deals with Cannabinoid receptor 1 (Rattus norvegicus, UniProt P20272). Kind of experiment: Displacement of [3H]CP-55940 from CB1 receptor in Sprague-Dawley rat cerebellar membrane. Set-up: species or system Cerebellum. In outline: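 Membranes came from cerebella of male Sprague Dawley rats (200–300 g), homogenized in TME buffer (50 mM Tris–HCl, 1 mM EDTA, 3 mM MgCl2, pH 7.4) and spun at 48,000g for 30 min at 4 °C. They were incubated 1 h at 30 °C in TME with 0.5% fatty-acid-free BSA, then filtered on PEI-soaked GF/B, washed and counted by scintillation. IC50 values are from single determinations.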

Experimental findings from ChEMBL document CHEMBL1159084, “Synthesis and structure-activity relationship of 1,2,4-triazole-containing diarylpyrazolyl carboxamide as CB1 cannabinoid receptor-ligand” (Bioorg Med Chem, 2010) are described below.

Cannabinoid receptor 1, sequence (P20272 whole entry): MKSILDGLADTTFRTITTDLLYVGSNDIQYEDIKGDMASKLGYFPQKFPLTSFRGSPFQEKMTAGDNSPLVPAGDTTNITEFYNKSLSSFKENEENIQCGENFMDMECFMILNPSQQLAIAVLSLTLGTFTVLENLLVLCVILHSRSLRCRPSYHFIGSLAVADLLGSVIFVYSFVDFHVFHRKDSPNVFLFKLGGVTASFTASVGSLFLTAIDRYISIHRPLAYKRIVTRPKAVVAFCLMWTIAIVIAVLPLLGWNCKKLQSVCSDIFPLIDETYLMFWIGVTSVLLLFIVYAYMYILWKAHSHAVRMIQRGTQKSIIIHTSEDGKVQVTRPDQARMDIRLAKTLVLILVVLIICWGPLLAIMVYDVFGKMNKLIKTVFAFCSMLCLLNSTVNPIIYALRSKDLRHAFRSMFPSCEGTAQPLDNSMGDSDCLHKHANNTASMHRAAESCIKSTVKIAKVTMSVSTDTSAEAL
Cannabinoid receptor 2, sequence (P34972 whole entry): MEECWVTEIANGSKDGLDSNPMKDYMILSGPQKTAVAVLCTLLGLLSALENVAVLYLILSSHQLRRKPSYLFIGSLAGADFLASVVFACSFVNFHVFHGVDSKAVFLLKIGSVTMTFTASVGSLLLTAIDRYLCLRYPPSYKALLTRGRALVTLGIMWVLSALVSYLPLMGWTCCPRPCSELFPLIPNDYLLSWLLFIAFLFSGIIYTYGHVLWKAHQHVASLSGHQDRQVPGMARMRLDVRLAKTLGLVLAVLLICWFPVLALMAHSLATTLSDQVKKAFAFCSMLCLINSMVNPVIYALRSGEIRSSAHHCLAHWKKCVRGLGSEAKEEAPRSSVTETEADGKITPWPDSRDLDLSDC

As for `O=C(NC1(c2ccccc2)CC1)c1nn(-c2ccccc2Cl)c(-c2ccc(Br)cc2)c1Cn1cncn1`, the IC50 (in general, the concentration that gives 50% inhibition) at Cannabinoid receptor 2 came to 3200 nM; at Cannabinoid receptor 1 it was 1.98 nM. Moreover, the Ratio IC50 in experiment [1] is 1620. On the same counts, the results for `O=C(NC1CCCCC1)c1nn(-c2ccccc2Cl)c(-c2ccc(Br)cc2)c1Cn1cncn1` are 4060 nM, 1.6 nM and 2540. On the same counts, the results for `CC(NC(=O)c1nn(-c2ccccc2Cl)c(-c2ccc(Br)cc2)c1Cn1cncn1)c1ccc(Cl)cc1Cl` (stereo not drawn) are 2420 nM, 2.2 nM and 1100. As for `CC(NC(=O)c1nn(-c2ccccc2Cl)c(-c2ccc(Cl)cc2)c1Cn1cncn1)c1ccc(Cl)cc1Cl` (stereo not drawn), the IC50 was determined as 3330 nM on Cannabinoid receptor 2 and 2 nM at Cannabinoid receptor 1. For the same compound, the Ratio IC50 in experiment [1] came out at 1660. Take `CC(NC(=O)c1nn(-c2ccc(Cl)cc2Cl)c(-c2ccc(Cl)cc2)c1Cn1cncn1)c1ccc(Cl)cc1Cl` (stereo not drawn): the IC50 on Cannabinoid receptor 1 amounted to 2.6 nM. `O=C(NNC(=O)C1(c2ccc(Cl)cc2)CC1)c1nn(-c2ccc(Cl)cc2Cl)c(-c2ccc(Cl)cc2)c1Cn1cncn1` displayed an IC50 on Cannabinoid receptor 1 of 44.5 nM. On the same count and under the same terms, with `Cc1cccc(N2CCN(C(=O)c3nn(-c4ccc(Cl)cc4Cl)c(-c4ccc(Cl)cc4)c3Cn3cncn3)CC2)c1C` the figure was 11.5 nM; with `O=C(NC1(C(F)(F)F)CC1)c1nn(-c2ccc(Cl)cc2Cl)c(-c2ccc(Br)cc2)c1Cn1cncn1`, 3.31 nM. Still for that read-out and setting: as for `CN1CCN(C(=O)c2nn(-c3ccc(Cl)cc3Cl)c(-c3ccc(Br)cc3)c2Cn2cncn2)CC1`, the figure is 1340 nM; as for `O=C(c1nn(-c2ccc(Cl)cc2Cl)c(-c2ccc(Cl)cc2)c1Cn1cncn1)N1CCN(c2ccccc2)CC1`, 8.88 nM. Turning to `O=C(c1nn(-c2ccccc2Cl)c(-c2ccc(Br)cc2)c1Cn1cncn1)N1CCN(c2cccc(Cl)c2)CC1`, the values for the IC50 at Cannabinoid receptor 2 and on Cannabinoid receptor 1 were 296 nM and 2.28 nM, respectively. Also, the Ratio IC50 in experiment [1] turned out to be 130. For the compound `O=C(NC1(c2ccc(Cl)cc2)CC1)c1nn(-c2ccccc2Cl)c(-c2ccc(Cl)cc2)c1Cn1cncn1`, at Cannabinoid receptor 1, the IC50 came out at 9.03 nM.

In the case of `O=C(NCC1CCCCC1)c1nn(-c2ccccc2Cl)c(-c2ccc(Cl)cc2)c1Cn1cncn1`, the IC50 at Cannabinoid receptor 1 is 12.2 nM.

`O=C(c1nn(-c2ccc(Cl)cc2Cl)c(-c2ccc(Cl)cc2)c1Cn1cncn1)N1CCN(c2cccc(Cl)c2Cl)CC1` had an IC50 at Cannabinoid receptor 1 of 5.5 nM. The same measure, in the same setting: with `CCNC1(C(N)=O)CCN(C(=O)c2nn(-c3ccc(Cl)cc3Cl)c(-c3ccc(Cl)cc3)c2Cn2cncn2)CC1` the figure was 878 nM. As to `O=C(NC1(C(F)(F)F)CC1)c1nn(-c2ccccc2Cl)c(-c2ccc(Cl)cc2)c1Cn1cncn1`, the IC50 on Cannabinoid receptor 1 amounted to 4.75 nM.

At Cannabinoid receptor 1, `O=C(NCc1ccccn1)c1nn(-c2ccc(Cl)cc2Cl)c(-c2ccc(Cl)cc2)c1Cn1cncn1` came in with an IC50 of 74.8 nM. At Cannabinoid receptor 1, `O=C(NC1(C(F)(F)F)CCC1)c1nn(-c2ccc(Cl)cc2Cl)c(-c2ccc(Br)cc2)c1Cn1cncn1` showed an IC50 of 3.87 nM. Still for that read-out and setting: as for `CC(C)(C)NC(=O)c1nn(-c2ccc(Cl)cc2Cl)c(-c2ccc(Cl)cc2)c1Cn1cncn1`, the figure is 4.9 nM; as for `CC(C)(C)NC(=O)c1nn(-c2ccc(Cl)cc2Cl)c(-c2ccc(Br)cc2)c1Cn1cncn1`, 2.9 nM.

On Cannabinoid receptor 1, `O=C(c1nn(-c2ccc(Cl)cc2Cl)c(-c2ccc(Br)cc2)c1Cn1cncn1)N1CCN(c2ncccn2)CC1` displayed an IC50 of 27.7 nM. The compound `CCCCC(CC)CNC(=O)c1nn(-c2ccc(Cl)cc2Cl)c(-c2ccc(Cl)cc2)c1Cn1cncn1` (stereo not drawn) showed an IC50 on Cannabinoid receptor 1 of 20.2 nM. Compound `CC(NC(=O)c1nn(-c2ccccc2Cl)c(-c2ccc(Br)cc2)c1Cn1cncn1)C(C)(C)C` (stereo not drawn) returned an IC50 at Cannabinoid receptor 1 of 6 nM.

`C[C@H]1CC[C@@H](NC(=O)c2nn(-c3ccc(Cl)cc3Cl)c(-c3ccc(Cl)cc3)c2Cn2cncn2)CC1` gave an IC50 on Cannabinoid receptor 1 of 17.1 nM. For the compound `O=C(NC1(c2ccc(Cl)cc2)CC1)c1nn(-c2ccc(Cl)cc2Cl)c(-c2ccc(Cl)cc2)c1Cn1cncn1`, the IC50 on Cannabinoid receptor 1 stood at 5.09 nM. On the same count and under the same terms, with `O=C(NN1CCCCC1)c1nn(-c2ccc(Cl)cc2Cl)c(-c2ccc(Br)cc2)c1Cn1cncn1` the figure was 5.11 nM.

Take `O=C(NC1(C(F)(F)F)CCC1)c1nn(-c2ccc(Cl)cc2Cl)c(-c2ccc(Cl)cc2)c1Cn1cncn1`: at Cannabinoid receptor 1, the IC50 was 4.67 nM. On Cannabinoid receptor 1, `CC(NC(=O)c1nn(-c2ccc(Cl)cc2Cl)c(-c2ccc(Br)cc2)c1Cn1cncn1)c1ccc(Cl)cc1Cl` (stereo not drawn) yielded an IC50 of 2.2 nM. Still for that read-out and setting: with `CC(C)(NC(=O)c1nn(-c2ccccc2Cl)c(-c2ccc(Cl)cc2)c1Cn1cncn1)c1ccc(Cl)cc1` the figure was 7.7 nM; with `O=C(c1nn(-c2ccc(Cl)cc2Cl)c(-c2ccc(Cl)cc2)c1Cn1cncn1)N1CCN(c2cccc(Cl)c2)CC1`, 7.33 nM. `O=C(NC1(C(F)(F)F)CCC1)c1nn(-c2ccccc2Cl)c(-c2ccc(Cl)cc2)c1Cn1cncn1` yielded an IC50 at Cannabinoid receptor 1 of 5.14 nM. Regarding `CC(C)(NC(=O)c1nn(-c2ccc(Cl)cc2Cl)c(-c2ccc(Br)cc2)c1Cn1cncn1)c1ccc(Cl)cc1`, on Cannabinoid receptor 1, the IC50 was 2.99 nM. On Cannabinoid receptor 1, `O=C(NC1CCCCCC1)c1nn(-c2ccccc2Cl)c(-c2ccc(Br)cc2)c1Cn1cncn1` gave an IC50 of 2.7 nM. Regarding `CC(C)(NC(=O)c1nn(-c2ccc(Cl)cc2Cl)c(-c2ccc(Cl)cc2)c1Cn1cncn1)c1ccc(Cl)cc1`, the IC50 at Cannabinoid receptor 1 was 3.33 nM. On the same count and under the same terms, as for `O=C(NCC1CCCCC1)c1nn(-c2ccc(Cl)cc2Cl)c(-c2ccc(Br)cc2)c1Cn1cncn1`, the figure is 20.5 nM; as for `O=C(NCc1ccccc1)c1nn(-c2ccccc2Cl)c(-c2ccc(Cl)cc2)c1Cn1cncn1`, 14.1 nM; as for `O=C(NC1CCCCC1)c1nn(-c2ccc(Cl)cc2Cl)c(-c2ccc(Cl)cc2)c1Cn1cncn1`, 3.77 nM. `CCC(C)(C)NC(=O)c1nn(-c2ccc(Cl)cc2Cl)c(-c2ccc(Cl)cc2)c1Cn1cncn1` had an IC50 on Cannabinoid receptor 1 of 3.01 nM.

Regarding `O=C(NC1(C(F)(F)F)CC1)c1nn(-c2ccc(Cl)cc2Cl)c(-c2ccc(Cl)cc2)c1Cn1cncn1`, the IC50 at Cannabinoid receptor 1 is 4.5 nM. On the same count and under the same terms, as for `CC(C)(NC(=O)c1nn(-c2ccc(Cl)cc2Cl)c(-c2ccc(Cl)cc2)c1Cn1cncn1)c1ccccc1`, the figure is 7.4 nM. Same read-out and setting: as for `O=C(NCc1ccccn1)c1nn(-c2ccccc2Cl)c(-c2ccc(Br)cc2)c1Cn1cncn1`, the figure is 63.4 nM.

Turning to `O=C(NC1(c2ccc(Cl)cc2)CC1)c1nn(-c2ccccc2Cl)c(-c2ccc(Br)cc2)c1Cn1cncn1`, the IC50 was 2570 nM at Cannabinoid receptor 2 and 1.7 nM at Cannabinoid receptor 1. In addition, in experiment [1], the Ratio IC50 is 1510. For the compound `O=C(NCC1CCCCC1)c1nn(-c2ccc(Cl)cc2Cl)c(-c2ccc(Cl)cc2)c1Cn1cncn1`, the IC50 on Cannabinoid receptor 1 amounted to 22.8 nM. With `O=C(c1nn(-c2ccc(Cl)cc2Cl)c(-c2ccc(Br)cc2)c1Cn1cncn1)N1CCN(c2cccc(Cl)c2Cl)CC1`, the IC50 at Cannabinoid receptor 1 turned out to be 5.74 nM. On to `O=C(NC1(C(F)(F)F)CC1)c1nn(-c2ccccc2Cl)c(-c2ccc(Br)cc2)c1Cn1cncn1`, for which, on Cannabinoid receptor 1, the IC50 was found to be 9.15 nM.

`CN1CCN(C(=O)c2nn(-c3ccccc3Cl)c(-c3ccc(Cl)cc3)c2Cn2cncn2)CC1`: on Cannabinoid receptor 1, the IC50 came out at 961 nM. Compound `O=C(NCc1ccccc1)c1nn(-c2ccc(Cl)cc2Cl)c(-c2ccc(Cl)cc2)c1Cn1cncn1` displayed a half-maximal inhibitory concentration (IC50) on Cannabinoid receptor 1 of 19.2 nM. As to `CCN1CCCC1CNC(=O)c1nn(-c2ccc(Cl)cc2Cl)c(-c2ccc(Cl)cc2)c1Cn1cncn1` (stereo not drawn), at Cannabinoid receptor 1, the IC50 turned out to be 4020 nM. Turning to `CCN1CCN(C(=O)c2nn(-c3ccccc3Cl)c(-c3ccc(Cl)cc3)c2Cn2cncn2)CC1`, on Cannabinoid receptor 1, the IC50 is 1050 nM. `O=C(NN1CCCCC1)c1nn(-c2ccccc2Cl)c(-c2ccc(Br)cc2)c1Cn1cncn1`: at Cannabinoid receptor 1, the IC50 turned out to be 5.23 nM. Same read-out and setting: as for `O=C(NC1(c2ccccc2)CC1)c1nn(-c2ccccc2Cl)c(-c2ccc(Cl)cc2)c1Cn1cncn1`, the figure is 5.81 nM. As to `CC(NC(=O)c1nn(-c2ccccc2Cl)c(-c2ccc(Cl)cc2)c1Cn1cncn1)c1ccc(Br)cc1` (stereo not drawn), the IC50 on Cannabinoid receptor 2 came out at 3510 nM; on Cannabinoid receptor 1 it was 1.8 nM. Moreover, the Ratio IC50 in experiment [1] is 1950. `O=C(NC1CCCC1)c1nn(-c2ccc(Cl)cc2Cl)c(-c2ccc(Cl)cc2)c1Cn1cncn1` gave an IC50 at Cannabinoid receptor 1 of 6.9 nM.

Compound `O=C(NC1(c2ccccc2)CC1)c1nn(-c2ccc(Cl)cc2Cl)c(-c2ccc(Cl)cc2)c1Cn1cncn1` came in with an IC50 on Cannabinoid receptor 1 of 5.1 nM. Compound `O=C(NC1CCCCCC1)c1nn(-c2ccc(Cl)cc2Cl)c(-c2ccc(Cl)cc2)c1Cn1cncn1` registered an IC50 at Cannabinoid receptor 1 of 11.2 nM.

On Cannabinoid receptor 1, `O=C(c1nn(-c2ccc(Cl)cc2Cl)c(-c2ccc(Cl)cc2)c1Cn1cncn1)N1CCN(c2ncccn2)CC1` showed an IC50 of 56 nM. Take `CN1CCN(C(=O)c2nn(-c3ccc(Cl)cc3Cl)c(-c3ccc(Cl)cc3)c2Cn2cncn2)CC1`: on Cannabinoid receptor 1, the IC50 is 1420 nM. On to `O=C(c1nn(-c2ccc(Cl)cc2Cl)c(-c2ccc(Br)cc2)c1Cn1cncn1)N1CCN(c2ccccc2)CC1`, for which the IC50 on Cannabinoid receptor 1 turned out to be 12.5 nM.

The compound `O=C(c1nn(-c2ccccc2Cl)c(-c2ccc(Cl)cc2)c1Cn1cncn1)N1CCN(c2ccccc2)CC1` displayed an IC50 on Cannabinoid receptor 1 of 11.5 nM. The compound `O=C(c1nn(-c2ccc(Cl)cc2Cl)c(-c2ccc(Br)cc2)c1Cn1cncn1)N1CCN(c2cccc(Cl)c2)CC1` gave an IC50 on Cannabinoid receptor 1 of 7.22 nM. Consider `Cc1cccc(N2CCN(C(=O)c3nn(-c4ccccc4Cl)c(-c4ccc(Cl)cc4)c3Cn3cncn3)CC2)c1C`, for which the IC50 on Cannabinoid receptor 1 was found to be 6.09 nM. Consider `O=C(NC1CCCCCC1)c1nn(-c2ccccc2Cl)c(-c2ccc(Cl)cc2)c1Cn1cncn1`, for which, on Cannabinoid receptor 1, the IC50 is 9.7 nM. `CC(NC(=O)c1nn(-c2ccc(Cl)cc2Cl)c(-c2ccc(Cl)cc2)c1Cn1cncn1)C(C)(C)C` (stereo not drawn): the IC50 at Cannabinoid receptor 1 amounted to 8.44 nM.

With `N#CC1(NC(=O)c2nn(-c3ccccc3Cl)c(-c3ccc(Br)cc3)c2Cn2cncn2)CC1`, the IC50 on Cannabinoid receptor 1 came to 19.6 nM.
